# Results from different studies.
# Compare with care: the assays were run in different laboratories.
# Effect on: metabolic stability
# Host: human
Compound,test system,setting,half-life [min]
COc1ccc([C@@]23Oc4cc(OC)cc(OC)c4[C@@]24N=C(C2CC2)N[C@@]4(O)[C@H](C(=O)N(C)OC)[C@H]3c2ccccc2)cc1,liver microsomes,"1 µM, pH 7.4",18.3
C[C@]12CC[C@H]3[C@@H](CCC4=CC(=O)CC[C@@]43C)[C@@H]1CC[C@@H]2O,liver microsomes,"10 µM, pH 7.4",19.3
CNC(C)Cc1ccc2nonc2c1 (stereo not drawn),liver microsomes,0.5 µM,> 150
C[C@]12CC[C@H]3[C@@H](CCC4=CC(=O)CC[C@@]43C)[C@@H]1CC[C@@H]2O,hepatocytes,1 µM,6.51
C[C@]12CC[C@H]3[C@@H](CC=C4CC(O)CC[C@@]43CO)[C@@H]1CCC2O (stereo partly drawn),liver microsomes,,73.6
CC[C@H](C)[C@H](NC(=O)[C@H](CC(=O)O)NC(=O)[C@H](CS)NC(=O)[C@H](CCCCN)NC(=O)[C@H](CS)NC(=O)[C@H](CCSC)NC(=O)[C@@H]1CCCN1C(=O)[C@H](CCC(N)=O)NC(=O)[C@@H]1CCCN1C(=O)[C@H](CCCNC(=N)N)NC(=O)[C@H](CCCNC(=N)N)NC(=O)[C@H](CCCNC(=N)N)NC(=O)[C@H](CCCNC(=N)N)NC(=O)[C@H](CCC(N)=O)NC(=O)[C@H](CCCNC(=N)N)NC(=O)[C@H](CCCNC(=N)N)NC(=O)[C@H](CCCCN)NC(=O)[C@H](CCCCN)NC(=O)[C@H](CCCNC(=N)N)NC(=O)CN)C(=O)N[C@@H](CC(C)C)C(=O)N[C@@H](CCCCN)C(=O)N[C@@H](C)C(=O)O,liver microsomes,1 µM,6
CNC(C)Cc1ccc2nsnc2c1 (stereo not drawn),liver microsomes,0.5 µM,53
CC(C)C[C@H](NC(=O)[C@H](Cc1ccccc1)NC(=O)[C@H](Cc1ccccc1)NC(=O)Cc1ccc(-c2ccccc2)cc1)C(=O)N[C@@H](CCCCN)C(=O)N[C@@H](CCCNC(=N)N)C(=O)N[C@H](C(=O)N[C@@H](Cc1c[nH]c2ccccc12)C(=O)N[C@@H](CCCCN)C(=O)N[C@@H](CCCNC(=N)N)C(=O)O)C(C)C,liver microsomes,1 µM,22.8
CONC(=O)[C@H]1[C@@H](O)[C@@]2(O)c3c(OC)cc(OC)cc3O[C@@]2(c2ccc(OC)cc2)[C@@H]1c1ccccc1,liver microsomes,,120
